Published values collected from several papers.
Lines come from different studies, so protocols differ.
Target: Mitogen-activated protein kinase kinase kinase 2 (MAP3K2, Homo sapiens, UniProt Q9Y2U5)
Sequence (Q9Y2U5 1-619, as in one of the studies): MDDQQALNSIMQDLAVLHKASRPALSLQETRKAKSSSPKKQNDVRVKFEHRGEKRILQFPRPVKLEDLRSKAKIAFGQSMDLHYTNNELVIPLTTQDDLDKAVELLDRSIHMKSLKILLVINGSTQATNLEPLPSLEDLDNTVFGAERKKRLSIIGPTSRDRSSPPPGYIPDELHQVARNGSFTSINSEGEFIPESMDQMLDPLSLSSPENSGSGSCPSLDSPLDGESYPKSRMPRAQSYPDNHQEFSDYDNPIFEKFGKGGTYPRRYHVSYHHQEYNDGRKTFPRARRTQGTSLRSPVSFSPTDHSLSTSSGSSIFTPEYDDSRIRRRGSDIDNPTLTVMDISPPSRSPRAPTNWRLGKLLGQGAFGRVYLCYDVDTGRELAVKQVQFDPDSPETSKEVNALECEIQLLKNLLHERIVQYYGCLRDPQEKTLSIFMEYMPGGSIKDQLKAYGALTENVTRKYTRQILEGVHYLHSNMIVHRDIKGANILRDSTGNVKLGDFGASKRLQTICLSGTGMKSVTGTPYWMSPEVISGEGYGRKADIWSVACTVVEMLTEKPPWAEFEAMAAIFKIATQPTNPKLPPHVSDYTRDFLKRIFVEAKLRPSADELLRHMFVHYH

For `CCC(=N\O)/C(C)=C/c1ccc(F)cc1`, the remaining binding was 85% (cell-free assay; competition with immobilised ligand; 1 µM).
With `C[C@@H]1CCN(c2nccc(-c3cnn4ncccc34)n2)C1` the remaining binding was 79% (binding; 1 µM).
With `O=C(NCCCN1CCOCC1)c1ccc(Nc2nccc(-c3cc4ccccc4s3)n2)cc1` the remaining binding was 24% (binding; competition with immobilised ligand; 1 µM).
`CNC(=O)[C@@H]1CC[C@@H](n2c(-c3ccc4cnccc4c3)nc3ccc(C(=O)NCc4cccc(C(N)=O)c4)cc32)C1` has a remaining binding of 86% (binding; competition with immobilised ligand; 1 µM).
`c1ccc(N2CCN(Cc3nc4ccccc4[nH]3)CC2)nc1` gave a remaining binding of 100% (binding; competition with immobilised ligand; 1 µM).
`COc1ccnn2ncc(-c3ccnc(N(C)C)n3)c12` gave a remaining binding of 87% (binding; 1 µM).
The remaining binding of `O=C(c1ccc(Nc2ncc(Cl)c(-c3ccc(Cl)s3)n2)cc1)N1CCC(N2CCCC2)CC1` is reported as 4.9% (binding; competition with immobilised ligand; 1 µM).
For `O=C(Nc1ccc(Oc2ccc(F)cc2)cc1)N1CCc2ncccc2[C@H]1c1ccc(F)cc1`, the remaining binding was 89% (cell-free assay; competition with immobilised ligand; 1 µM).
`Nc1ncc2c(n1)-c1c([nH]c3ccc(C#CC4CC4)cc13)CCCC2` gave a remaining binding of 85% (binding; competition with immobilised ligand; 1 µM).
For `C=CC(=O)N1CCC(C(=O)NCC(=O)N2CCN(c3nc(-c4cnc(N)nc4C(F)F)nc(N4CCOCC4)n3)CC2)CC1`, the remaining binding was 69% (binding; competition with immobilised ligand; 1 µM).
`CN(C)c1nccc(-c2cnn3ncccc23)n1` has a remaining binding of 78% (binding; 1 µM).
`O=C(Nc1cccnn1)N1CC(C/C=C/c2cncc(Oc3ccc(C(F)(F)F)cn3)n2)C1` has a remaining binding of 79% (cell-free assay; competition with immobilised ligand; 1 µM).
The remaining binding of `c1cncc(-c2cccc(Nc3nccc(NC4CCCCC4)n3)c2)c1` is reported as 48% (binding; competition with immobilised ligand; 10 µM).
`F[C@@H]1CCN(c2nccc(-c3cnn4ncccc34)n2)C1` gave a remaining binding of 92% (binding; 1 µM).
For `O=C(NCC1CCOCC1)c1n[nH]cc1NC(=O)c1c(F)cccc1F`, the remaining binding was 73% (binding; competition with immobilised ligand; 1 µM).
`CN(C)c1nccc(-c2cnc3ncccn23)n1` gave a remaining binding of 73% (binding; 1 µM).
With `CCCCN(CCCC)C(=O)CN1C[C@@H](c2cc(OC)c3c(c2)OCO3)[C@H](C(=O)O)[C@H]1CC(C)(C)CCC` the remaining binding was 84.6% (cell-free assay; competition with immobilised ligand; 1 µM).
The remaining binding of `N[C@H]1CCN(c2nccc(-c3cnn4ncccc34)n2)C1` is reported as 100% (binding; 1 µM).
The remaining binding of `CN(C)CC#Cc1ccc(OCCCc2sc(N3CCc4cccc(C(=O)Nc5nc6ccccc6s5)c4C3)nc2C(=O)O)c(F)c1` is reported as 75% (cell-free assay; competition with immobilised ligand; 1 µM).
The remaining binding of `O=C(c1ccc(Nc2ncc(Cl)c(-c3cc4ccccc4s3)n2)cc1)N1CCC(N2CCCC2)CC1` is reported as 20% (binding; competition with immobilised ligand; 1 µM).
The remaining binding of `C[C@@H](c1ccc(-n2cnc3c(N)ncnc32)cc1)N1CCc2nn(C)c(Cc3ccccc3)c2C1=O` is reported as 57% (binding; competition with immobilised ligand; 0.1 µM).
